From ChEMBL document CHEMBL4350976, “Sequence modification of heptapeptide selected by phage display as homing device for HT-29 colon cancer cells to improve the anti-tumour activity of drug delivery systems” (Eur J Med Chem, 2019)
Where a SMILES comes first, the peptide text is derived from it. The star is where a group is joined. X1 = COc1cccc2c1C(=O)c1c(O)c3c(c(O)c1C2=O)C[C@@](O)(/C(C)=N/OCC(=O)*)C[C@@H]3O[C@H]1C[C@H](N)[C@H](O)[C@H](C)O1

Columns and labels:
[1] = Stability in serum free medium at 30 uM incubated for 3 hrs by LC/MS analysis
Method in brief: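 Conjugates (30 μM) were incubated at 37 °C in serum-free medium. Samples were taken at 0 and 3 h, quenched with acetic acid, lyophilised, desalted on C18 spin columns and analysed by LC-MS.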

[2] = Drug metabolism in rat liver lysosomes homogenate assessed as increase in Dau = Aoa-Leu-OH metabolite formation at 0.05 ug/ul after 1 hr by LC-MS analysis; assay type: ADME, subcellular, Lysosome; details: tissue homogenate
Method in brief: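 Conjugates and rat liver lysosomal homogenate were each used at 0.05 µg/µL. Samples were taken at 0, 1, 3, 6 and 24 h. Metabolites were identified by LC-MS on a C18 column with a formic acid/acetonitrile gradient.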

WiDr [3] = assay: Cytostatic activity against human WiDr cells preincubated for 24 hrs under serum free condition followed by compound washout and further incubation for 48 hrs in presence of serum by MTT assay; assay type: functional, cell-based
Method in brief: (§1)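 Cells were grown at 37 °C in 5% CO2 in medium with 10% heat-inactivated FBS (20% for OVCAR-3) plus penicillin/streptomycin. The medium was RPMI-1640 for most lines, DMEM for U-87 MG and MRC-5, and IMDM for PE/CA-PJ lines. Seeding was 3×10^3–10×10^3 cells per well. Cells had 24 h compound exposure, a wash, and 48 h further culture. Read-out was MTT, normalized to untreated cells and fitted by nonlinear regression for IC50.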

HepG2 [4] = assay: Cytostatic activity against human HepG2 cells preincubated for 24 hrs under serum free condition followed by compound washout and further incubation for 48 hrs in presence of serum by MTT assay; assay type: functional, cell-based; method in brief: as §1
NCI-H1975 = assay: Cytostatic activity against human NCI-H1975 cells preincubated for 24 hrs under serum free condition followed by compound washout and further incubation for 48 hrs in presence of serum by MTT assay; assay type: functional, cell-based; method in brief: as §1
[5] = Cytostatic activity against human M24 cells preincubated for 24 hrs under serum free condition followed by compound washout and further incubation for 48 hrs in presence of serum by MTT assay; assay type: functional, cell-based; method in brief: as §1
[6] = Cytostatic activity against human WM983B cells preincubated for 24 hrs under serum free condition followed by compound washout and further incubation for 48 hrs in presence of serum by MTT assay; assay type: functional, cell-based; method in brief: as §1
B16 [7] = assay: Cytostatic activity against mouse B16 cells preincubated for 24 hrs under serum free condition followed by compound washout and further incubation for 48 hrs in presence of serum by MTT assay; assay type: functional, cell-based; method in brief: as §1
[8] = Cytostatic activity against human PE/CA-PJ15 cells preincubated for 24 hrs under serum free condition followed by compound washout and further incubation for 48 hrs in presence of serum by MTT assay; assay type: functional, cell-based; method in brief: as §1
[9] = Cytostatic activity against human PECAPJ41 cells preincubated for 24 hrs under serum free condition followed by compound washout and further incubation for 48 hrs in presence of serum by MTT assay; assay type: functional, cell-based; method in brief: as §1
OVCAR-3 = assay: Cytostatic activity against human OVCAR3 cells preincubated for 24 hrs under serum free condition followed by compound washout and further incubation for 48 hrs in presence of serum by MTT assay; assay type: functional, cell-based; method in brief: as §1
DU-145 [10] = assay: Cytostatic activity against human DU145 cells preincubated for 24 hrs under serum free condition followed by compound washout and further incubation for 48 hrs in presence of serum by MTT assay; assay type: functional, cell-based; method in brief: as §1
MRC5 = assay: Cytostatic activity against human MRC5 cells preincubated for 24 hrs under serum free condition followed by compound washout and further incubation for 48 hrs in presence of serum by MTT assay; assay type: ADME, cell-based; method in brief: as §1
MCF7 = assay: Potency index, ratio of compound IC50 to Daunomycin IC50 for human MCF7 cells preincubated for 24 hrs under serum free condition followed by compound washout and further incubation for 48 hrs in presence of serum by MTT assay; assay type: functional
MDA-MB-231 = assay: Potency index, ratio of compound IC50 to Daunomycin IC50 for human MDA-MB-231 cells preincubated for 24 hrs under serum free condition followed by compound washout and further incubation for 48 hrs in presence of serum by MTT assay; assay type: functional
HT-29 [11] = assay: Potency index, ratio of compound IC50 to Daunomycin IC50 for human HT-29 cells preincubated for 24 hrs under serum free condition followed by compound washout and further incubation for 48 hrs in presence of serum by MTT assay; assay type: functional
WiDr [12] = assay: Potency index, ratio of compound IC50 to Daunomycin IC50 for human WiDr cells preincubated for 24 hrs under serum free condition followed by compound washout and further incubation for 48 hrs in presence of serum by MTT assay; assay type: functional
HepG2 [13] = assay: Potency index, ratio of compound IC50 to Daunomycin IC50 for human HepG2 cells preincubated for 24 hrs under serum free condition followed by compound washout and further incubation for 48 hrs in presence of serum by MTT assay; assay type: functional
A2058 = assay: Potency index, ratio of compound IC50 to Daunomycin IC50 for human A2058 cells preincubated for 24 hrs under serum free condition followed by compound washout and further incubation for 48 hrs in presence of serum by MTT assay; assay type: functional
[14] = Potency index, ratio of compound IC50 to Daunomycin IC50 for human WM983B cells preincubated for 24 hrs under serum free condition followed by compound washout and further incubation for 48 hrs in presence of serum by MTT assay; assay type: functional
B16 [15] = assay: Potency index, ratio of compound IC50 to Daunomycin IC50 for mouse B16 cells preincubated for 24 hrs under serum free condition followed by compound washout and further incubation for 48 hrs in presence of serum by MTT assay; assay type: functional
[16] = Potency index, ratio of compound IC50 to Daunomycin IC50 for human PECAPJ41 cells preincubated for 24 hrs under serum free condition followed by compound washout and further incubation for 48 hrs in presence of serum by MTT assay; assay type: functional
DU-145 [17] = assay: Potency index, ratio of compound IC50 to Daunomycin IC50 for human DU145 cells preincubated for 24 hrs under serum free condition followed by compound washout and further incubation for 48 hrs in presence of serum by MTT assay; assay type: functional
PC-3 = assay: Potency index, ratio of compound IC50 to Daunomycin IC50 for human PC3 cells preincubated for 24 hrs under serum free condition followed by compound washout and further incubation for 48 hrs in presence of serum by MTT assay; assay type: functional
HT-29 [18] = assay: Antitumor activity against human HT-29 cells xenografted in SCID mouse assessed as tumor growth inhibition by measuring decrease in tumor weight at 38.3 mg/kg, ip administered thrice in first week and twice in second week (on days 13, 16, 20, 23 and 27) starting from 13 days post inoculation measured at day 30 post inoculation relative to control; assay type: functional; details: HT-29, ip
Method in brief: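 Orthotopic HT-29 tumours in female SCID mice aged 6–8 weeks (22–27 g), 8 per group. Conjugates were given i.p. in water for injection at 10 mg/kg Dau content on days 13, 16, 20, 23 and 27. The study ended on day 30. Tumours were weighed against solvent controls, and livers were weighed as a toxicity read-out.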

[19] = Retention time of the compound using 0.1% TFA in water and 0.1% TFA in acetonitrile-water (80:20 v/v) as eluents by RP-HPLC analysis; assay type: physicochemical
Method in brief: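 Analytical RP-HPLC. Eluent A was 0.1% TFA in water and eluent B was 0.1% TFA in acetonitrile-water (80:20, v/v). Gradient: 0% B held to 5 min, then to 90% B at 50 min. Flow 1 mL/min, detection at 220 nm. The column was a Phenomenex Aeris Peptide XB-C18 (250×4.6 mm, 3.6 μm) or a Nucleosil C18 (5 μm, 100 Å, 250×4.6 mm), depending on the conjugate series.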

## COc1cccc2c1C(=O)c1c(O)c3c(c(O)c1C2=O)C[C@@](O)(/C(C)=N/OCC(=O)N[C@@H](CC(C)C)C(=O)N[C@@H](CCCNC(=N)N)C(=O)N[C@@H](CCCNC(=N)N)C(=O)N[C@@H](Cc1ccc(O)cc1)C(=O)N[C@H](C(=O)N[C@@H](Cc1cnc[nH]1)C(=O)N[C@@H](CC(C)C)C(=O)N[C@@H](Cc1ccccc1)C(=O)N[C@@H](Cc1ccc(O)cc1)C(=O)N[C@@H](C)C(=O)N[C@H](C(N)=O)[C@@H](C)O)C(C)C)C[C@@H]3O[C@H]1C[C@H](N)[C@H](O)[C@H](C)O1 (X1-LRRYVHLFYAT-NH2)
[1]
  Stability: Stable
[2]
  Drug metabolism: Metabolite_Detected
WiDr [3]
  IC50: 15.1 µM
HepG2 [4]
  IC50: 4.7 µM
NCI-H1975
  IC50: 3.7 µM
[5]
  IC50: 5.8 µM
[6]
  IC50: 5.1 µM
B16 [7]
  IC50: 3 µM
[8]
  IC50: 7.4 µM
[9]
  IC50: 4.3 µM
OVCAR-3
  IC50: 11.3 µM
DU-145 [10]
  IC50: 3.5 µM
MRC5
  IC50: 52.1 µM
MCF7
  Ratio IC50: 38.8
MDA-MB-231
  Ratio IC50: 86.6
HT-29 [11]
  Ratio IC50: 57.1
WiDr [12]
  Ratio IC50: 62.8
HepG2 [13]
  Ratio IC50: 220.2
A2058
  Ratio IC50: 104.5
[14]
  Ratio IC50: 114.6
B16 [15]
  Ratio IC50: 335.4
[16]
  Ratio IC50: 165.7
DU-145 [17]
  Ratio IC50: 142.3
PC-3
  Ratio IC50: 226.7
HT-29 [18]
  inhibition in vivo at 38.3 mg/kg: 89%
[19]
  Retention time: 31.2 to 33.2 min
